Screening data as filed in PubChem BioAssay.
Compounds with a hit are over-represented: about 2.2% of the library has one in this group of screens.
rRNA inh HTS: inhibits bacterial ribosomal RNA function over humanized ribosomes. 1.6% of 350,000 active. AID 720706. E. coli WT GFP vs humanized-ribosome RFP mutants, fluorescence, 24 h; stronger effect = lower value; DMSO median 0, no signal -100. GFP signal change (wild-type ribosome), % (test concentration not listed);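 active = significant combined selectivity score with lowered wild-type GFP, culture density cut under 30%, mutant RFP and density less affected; inactive = any of these conditions unmet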
PglD inh: PglD (C. jejuni) enzyme inhibition | purified PglD enzyme, DTNB colorimetric CoA detection | inhibition, % at 12.5 µM | 0.098% of 360,000 active; in the data active = inhibition above about 16%, passing the limit was not always enough
Cneo AK release: Cryptococcus neoformans lysis via adenylate kinase release. C. neoformans lysis, adenylate kinase release luminescence, 4 h; normalised: neutral wells 0, clomiphene wells 100. lysis activity, % at 15 µM. 0.2% of 360,000 active. AID 651654;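 active = mean lysis activity across replicates of at least 80%, whatever share of replicates individually reach that level; inactive = mean lysis activity below 80%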
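Signal: Adenylate kinase release luminescence | Assay system: Log-phase Cryptococcus neoformans yeast cells | Input: Cells at 5 × 10^6 per mL | Buffer or medium: Fresh YPD growth medium | Compound: Single dose | Schedule: Static 4 h at 37 °C with compound, 1 h detection | Controls: Clomiphene | Read-out: Luminescence rise reflecting yeast cell lysis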
Yeast superoxide: yeast age-related superoxide inhibition as caloric restriction mimetic; S. cerevisiae aged cells, superoxide DHE fluorescence; stronger effect = lower value; superoxide response (% of plate mean), % at 10 µM; 0.18% of 330,000 active; AID 2690;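 active = superoxide response under a set limit, about three screen SD below normal, cut at about 65% in these data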;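 also: yeast aged for seven days with compound at 30 °C before DHE staining; 100% = average MFI of all compound-treated wells on the plate with controls excluded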
Mot1-301 SUMO: inhibitors of SUMOylation pathway: yeast Mot1-301 growth rescue; S. cerevisiae Mot1-301 growth rescue, ATP luminescence, 38.5C; percent above DMSO median, 100 means doubled; growth rescue, % at 18.8 µM; 1% of 320,000 active; AID 2716;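 active = every valid replicate shows activation above 250% relative to neutral control wells; inactive = the rest, any valid replicate at or below 250%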;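 also: OY570 slx delta 5 strain wells were the positive control but not used for scaling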
The depositor's hits bear a star; i = inactive; nt = no result given.

SMILES	rRNA inh HTS	PglD inh	Cneo AK release	Yeast superoxide	Mot1-301 SUMO
CNC(=O)C[C@H]1CC[C@H]2[C@H](COc3ccc(NC(=O)Nc4ccc(C)cc4)cc3C(=O)N2C)O1	2	-1	9	nt	nt
Cc1occc1C(=O)NNC(=S)Nc1cccc([N+](=O)[O-])c1	-19*	-5	1	118	nt
CC(=O)c1ccc(NC(=O)Nc2ccc(Br)cc2C)cc1	-19*	nt	nt	82	-2
CCCCCCCn1c(=N)n(CC(=O)c2ccco2)c2ccccc21	nt	-1	2	98	514*
CCC(=O)N1[C@H](CN(C)C(C)=O)[C@@H](c2ccc(C3=CCCCC3)cc2)[C@@H]1CO	-2	0	111*	nt	nt
CCNC(=O)C[C@H]1CC[C@@H]2[C@H](COc3ccc(NC(=O)c4ccc(F)cc4)cc3C(=O)N2C)O1	5	0	-3	nt	nt
COc1ccc(S(=O)(=O)Nc2ccc3c(c2)C(=O)N([C@H](C)CO)C[C@H](C)[C@H](CN(C)S(=O)(=O)c2ccc(C)cc2)OCCCC[C@H](C)O3)cc1	1	-9	2	nt	nt
Cc1ccc(-c2cnc3c(c2)C(=O)N([C@H](C)CO)C[C@H](C)[C@H](CN(C)C(=O)c2cccc(F)c2)O3)cc1	-3	-1	-4	nt	nt
COc1ccc(NC(=O)N(C)C[C@H]2Oc3c(NS(C)(=O)=O)cccc3C(=O)N([C@@H](C)CO)C[C@H]2C)cc1	1	3	-2	nt	nt
CC(=O)c1cccc(Nc2c3c(nc4ccccc24)CCC3)c1	-19	6	-2	110	-5
C[C@H]1CN(C)C(=O)c2cccnc2O[C@@H]1CN(C)S(C)(=O)=O	-1	nt	nt	nt	nt
CC1S/C(=N/N=C/c2ccco2)N(Cc2ccc(F)cc2)C1=O (stereo not given)	-10	nt	nt	91	-3
COc1ccc(-n2c(C)c(C(C)=O)c3cc(OC(C)=O)ccc32)cc1	-24*	3	3	100	697
c1ccc2c(-c3csc(-c4ccncc4)n3)c[nH]c2c1	-27*	-6	-3	77	-10
COc1ccc(OC)c(C(O)c2nc3ccccc3n2C(C)C)c1 (stereo not given)	nt	1	-4	103	304*
COC(=O)c1ccc(NC(=O)c2cccc(C)c2[N+](=O)[O-])cc1	-22*	-2	-1	122	29
O=C(C(=O)N1CCC(CNS(=O)(=O)c2ccc(F)cc2)CC1)c1cc2ccccc2o1	-9	nt	nt	nt	nt
CC(=O)Nc1ccc(C(=O)Nc2nc(-c3ccccn3)cs2)cc1	-2	nt	nt	88	-12
O=C(NCCCCc1ccccc1)c1cccc(NC(=O)C2CCCCC2)c1	-30*	1	1	nt	nt
O=C1OCCN1C(=O)[C@H]1[C@H](c2ccc(F)cc2)C(c2ccc(F)cc2)=NN1c1ccc(Br)cc1	nt	-4	-2	45*	-3
CN(C)/C=C/c1oc2ccc(O)cc2c1[N+](=O)[O-]	-30*	nt	nt	102	-6
N#Cc1c(NC(=O)c2cccc(S(=O)(=O)Nc3ccc(C(=O)O)cc3)c2)sc2c1CCCC2	-24*	nt	nt	92	6
O=C(C1CCOCC1)N1C[C@@H]2[C@H](c3ccccc31)[C@@H](CO)N2Cc1ccc(Cl)cc1	0	-3	1	nt	nt
COc1ccccc1C(=O)NNC(=O)c1nn(Cc2ccccc2)c(=O)c2ccccc12	-24*	nt	nt	106	nt
COc1ccc(Nc2nc(C(=O)N3CCc4cc(OC)c(OC)cc4C3)cs2)cc1	-39*	nt	nt	104	271
SMILES	rRNA inh HTS	PglD inh	Cneo AK release	Yeast superoxide	Mot1-301 SUMO
COCC(=O)N(C)C[C@@H]1Oc2cc(C#CC3CCCC3)ccc2S(=O)(=O)N([C@@H](C)CO)C[C@@H]1C	-2	nt	nt	nt	nt
COc1ccc(N2CCN(C(=O)c3ccc(C)cc3)CC2)c([N+](=O)[O-])c1	nt	nt	nt	116	14
COc1cc(OC)cc(C(=O)Nc2cccc3nc(C)ccc23)c1	2	1	-1	101	92
Cc1nn(-c2ccc(F)cc2)c2nc(N)c(C#N)c(-c3ccc(O)c(O)c3)c12	-18*	-6	3	100	-7
CS(=O)(=O)N1[C@H](C#N)[C@H](c2ccccc2-c2ccccc2F)[C@@H]1CO	-5	nt	nt	nt	nt
Cc1ccc2[nH]c(C(=O)N3CCCC(Nc4ccc(F)cc4)C3)cc2c1 (stereo not given)	-34*	0	9	114	2
COc1ccccc1/C=C/C(=O)Nc1ccc(S(=O)(=O)Nc2cc(C)nc(C)n2)cc1	-4	8	-1	95	351*
Cc1ccc2nc(-c3ccc(NS(=O)(=O)c4c(C)n(C)c(=O)n(C)c4=O)cc3)sc2c1	0	nt	nt	109	323*
COc1ccc(CN(C)C[C@@H]2Oc3c(NC(=O)c4ccncc4)cccc3C(=O)N([C@@H](C)CO)C[C@H]2C)cc1	-7	-2	9	nt	nt
C[C@@H](NC(=O)C[C@@H]1C[C@@H]2c3cc(NC(=O)NC4CCCC4)ccc3O[C@@H]2[C@H](CO)O1)c1ccccc1	-4	nt	nt	nt	nt
Cc1onc(-c2ccccc2)c1C(=O)NC(=S)NNC(=O)c1ccco1	-54	-1	7	130	-11
CCOC(=O)C1(Cc2ccccc2C)CCCN(C(=O)CCn2nccc2C)C1 (stereo not given)	-11	nt	nt	89	242
Cc1ccc(S(=O)(=O)N(C)C[C@H]2Oc3ccc(NC(=O)NC4CCCCC4)cc3CC(=O)N([C@@H](C)CO)C[C@H]2C)cc1	-1	0	0	nt	nt
COc1cc(/C=N/NC(=O)c2ccccc2NS(=O)(=O)c2cccs2)ccc1O	-14	nt	nt	nt	nt
Cc1cccc(C(=O)N2CCc3cc(-c4nc(NC(=O)Cn5nnc6ccccc6c5=O)sc4C)ccc32)c1	nt	nt	nt	95	378*
COc1ccc(S(=O)(=O)N(C)C[C@H]2Oc3c(NC(=O)c4cc(C)nn4C)cccc3C(=O)N([C@@H](C)CO)C[C@H]2C)cc1	-13	-2	-1	nt	nt
Cc1cc(C)c2nc(N(CCCN(C)C)C(=O)c3ccc4c(c3)OCCO4)sc2c1	-28*	1	3	100	80
COc1ccccc1C(=O)N/N=C/c1ccc2c(c1)OCO2	-2	1	-1	94	301*
C/C(=N\NC(=O)c1cc(C)nc2ccccc12)c1ccccn1	-24*	5	4	124	-8
CC(C)(C)c1ccc(C(=O)N/C(=C\c2cccc([N+](=O)[O-])c2)C(=O)Nc2cccc(C(=O)O)c2)cc1	-3	36*	-3	105	-16
C[C@@H]1CN([C@@H](C)CO)C(=O)c2cc(NS(=O)(=O)c3ccc(F)cc3)ccc2O[C@H]1CN(C)C(=O)Nc1ccc(F)cc1	-3	-4	1	nt	nt
O=C(c1ccccc1)c1coc2ccc(O)c(Cl)c12	-45*	-4	-2	83	20
COc1ccc(Cl)cc1C(=O)NN=C1CCCC1	7	nt	nt	82	-8
CSc1nnc(Cc2cc(=O)[nH]c(=O)[nH]2)n1-c1cccc(C)c1	nt	0	-1	94	352*
CCCNC(=O)N1CC2(C1)CN(C(=O)CC)[C@H](CO)c1c2c2ccc(OC)cc2n1C	2	nt	nt	nt	nt
COc1ccc(/C=C(\NC(=O)c2ccccc2)C(=O)NCc2cccnc2)cc1	3	-1	-2	99	270*
Nc1nn(-c2ccccc2)c(N)c1N=Nc1ccccc1F	-37*	nt	nt	89	-4
